Measurements pooled from the literature.
Each line is one published result; the experiments were not run side by side.

| SMILES | target or system | assay | test system | conditions | measurement | result |
| --- | --- | --- | --- | --- | --- | --- |
| CCc1cc(-c2noc(-c3cc(OC)nc(C4CCCC4)c3)n2)cc(C)c1OC[C@@H](O)CO | – | – | Wistar rat, plasma | oral, 0.3 mg/kg, 3 h, single dose | concentration | 16.7 ng/mL |
| Cc1noc(C)c1Cn1cc(N2C(=O)CN(Cc3cccc(O)c3)C2=O)cn1 | – | – | male Sprague-Dawley rat, plasma | oral, 100 mg/kg, 1 h | concentration | 30.5 ng/mL |
| CCOC(=O)[C@@]12C[C@@H]1[C@@H](n1ccc3c(NC)nc(C#Cc4ccc(Cl)s4)nc31)[C@H](O)[C@@H]2O | – | – | male Sprague-Dawley rat, plasma | oral, 1 mg/kg, 15 min | concentration | 5.75 ng/mL |
| CSc1nc2nnnc(O)c2s1 | K562 | cell growth or viability | – | – | IC50 | > 640 µM |
| COc1cccc(-c2n[nH]c(SCc3ccccn3)n2)c1OC | – | – | female Sprague-Dawley rat, plasma | intravenous, 1 mg/kg, 10 min, single dose | concentration | 2680 ng/mL |
| Cc1nnc(SCC(=O)Nc2ccc(Br)cc2)nc1O | K562 | cell growth or viability | – | – | IC50 | > 200 µM |
| C[C@@H]1Cn2ncc(-c3ccc(C(=O)N4CCCc5ccccc54)cc3)c2CN1C(=O)[C@H](C)c1ccccc1 | Broad substrate specificity ATP-binding cassette transporter ABCG2 (ABCG2, Homo sapiens, UniProt Q9UNQ0) | – | dog, MDCK-MDR1 | – | Papp B→A | 13.4 ×10⁻⁶ cm/s |
| COc1ccc2c(=O)n(C)c(-c3ccccc3)nc2c1 | – | – | male Sprague-Dawley rat, lung | oral, 30 mg/kg, 2 h | concentration | 2.13 ng/mL |
| O=C(N/N=C/c1ccc2ccccc2c1)c1ccc(O)c(O)c1 | K562 | cell growth or viability | – | – | IC50 | 28.9 µM |
